Values after ≈ are worked out from the molar mass of the structure shown.
Key:
Enterococcus faecalis [1] = assay: Antibacterial activity against glycopeptide resistant Enterococcus faecalis 560 strain; assay type: functional
In short: (§1)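 MIC by broth microdilution in Mueller Hinton broth following NCCLS procedures. Compounds were dissolved in 10% DMSO in water, then diluted in broth. Final DMSO was 1.28% at 128 µg/mL antibiotic down to 0.0013% at 0.13 µg/mL. Repeat determinations were usually identical and always within 2-fold.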

[2] = test system: Staphylococcus epidermidis; assay: Antibacterial activity against Staphylococcus epidermis 533 strain; assay type: functional
[3] = test system: Staphylococcus haemolyticus; assay: Antibacterial activity against Staphylococcus haemolyticus 602 strain
Enterococcus faecalis [4] = assay: Antibacterial activity against glycopeptide susceptible Enterococcus faecalis 559 strain; assay type: functional
In short: (§2)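 MIC by broth microdilution in Mueller Hinton broth following NCCLS procedures. Compounds dissolved in 10% DMSO in water, then diluted in broth; test range 128 to 0.13 µg/mL, final DMSO 1.28% to 0.0013% accordingly. Repeat determinations usually identical and always within 2-fold. Strain 533 is a clinical isolate; strain 602 is a clinical S. haemoliticus isolate.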

Staphylococcus aureus [5] = assay: Antibacterial activity against glycopeptide intermediate resistant Staphylococcus aureus 3798 strain; assay type: functional; in short: as §1
Enterococcus faecium [6] = assay: Antibacterial activity against glycopeptide resistant Enterococcus faecium 569 strain; assay type: functional; in short: as §1
Staphylococcus aureus [7] = assay: Antibacterial activity against glycopeptide intermediate resistant Staphylococcus aureus 3797 strain; assay type: functional; in short: as §1
Enterococcus faecium [8] = assay: Antibacterial activity against glycopeptide susceptible Enterococcus faecium 568 strain; assay type: functional; in short: as §2

Compound | MIC (Enterococcus faecalis [1]) [µg/mL] | MIC [2] [µg/mL] | MIC [3] [µg/mL] | MIC (Enterococcus faecalis [4]) [µg/mL] | MIC (Staphylococcus aureus [5]) [µg/mL] | MIC (Enterococcus faecium [6]) [µg/mL] | MIC (Staphylococcus aureus [7]) [µg/mL] | MIC (Enterococcus faecium [8]) [µg/mL]
CN[C@H](CC(C)C)C(=O)N[C@H]1C(=O)N[C@@H](CC(N)=O)C(=O)N[C@H]2C(=O)N[C@H]3C(=O)N[C@H](C(=O)N[C@H](C(=O)NCc4ccc(-c5ccc(Cl)cc5)cc4)c4cc(O)cc(O)c4-c4cc3ccc4O)[C@H](O[C@H]3C[C@](C)(N)[C@@H](O)[C@H](C)O3)c3ccc(cc3)Oc3cc2cc(c3O[C@@H]2O[C@H](CO)[C@@H](O)[C@H](O)[C@H]2O[C@H]2C[C@](C)(N)[C@@H](O)[C@H](C)O2)Oc2ccc(cc2Cl)[C@H]1O | 4 (≈ 2.28 µM) | 2 (≈ 1.14 µM) | 1 (≈ 0.569 µM) | 2 (≈ 1.14 µM) | 4 (≈ 2.28 µM) | 4 (≈ 2.28 µM) | 4 (≈ 2.28 µM) | 1 (≈ 0.569 µM)
C[C@@H]1O[C@@H](O[C@H]2[C@H](Oc3c4cc5cc3Oc3ccc(cc3Cl)[C@@H](O)[C@@H](N)C(=O)N[C@@H](CC(N)=O)C(=O)N[C@H]5C(=O)N[C@H]3C(=O)N[C@H](C(=O)N[C@H](C(=O)O)c5cc(O)cc(O)c5-c5cc3ccc5O)[C@H](O[C@H]3C[C@](C)(N)[C@@H](O)[C@H](C)O3)c3ccc(cc3)O4)O[C@H](CO)[C@@H](O)[C@@H]2O)C[C@](C)(N)[C@H]1O | > 128 | 16 (≈ 11.2 µM) | 16 (≈ 11.2 µM) | 16 (≈ 11.2 µM) | 64 (≈ 44.7 µM) | > 128 | 64 (≈ 44.7 µM) | 16 (≈ 11.2 µM)
CCCCCCCCCCNC(=O)[C@H]1NC(=O)[C@H]2NC(=O)[C@H](NC(=O)[C@@H]3NC(=O)[C@H](CC(N)=O)NC(=O)[C@H](N)[C@H](O)c4ccc(c(Cl)c4)Oc4cc3cc(c4O[C@@H]3O[C@H](CO)[C@@H](O)[C@H](O)[C@H]3O[C@H]3C[C@](C)(N)[C@@H](O)[C@H](C)O3)Oc3ccc(cc3)[C@H]2O[C@H]2C[C@](C)(N)[C@@H](O)[C@H](C)O2)c2ccc(O)c(c2)-c2c(O)cc(O)cc21 | 4 (≈ 2.55 µM) | 0.5 (≈ 0.318 µM) | 1 (≈ 0.637 µM) | 2 (≈ 1.27 µM) | 8 (≈ 5.1 µM) | 2 (≈ 1.27 µM) | 4 (≈ 2.55 µM) | 2 (≈ 1.27 µM)
CCCCCCCCCCNC(=O)[C@H]1NC(=O)[C@H]2NC(=O)[C@H](NC(=O)[C@@H]3NC(=O)[C@H](CC(N)=O)NC(=O)[C@H](N)[C@H](O)c4ccc(c(Cl)c4)Oc4cc3cc(c4O)Oc3ccc(cc3)[C@H]2O)c2ccc(O)c(c2)-c2c(O)cc(O)cc21 | > 128 | 16 (≈ 14.3 µM) | 64 (≈ 57.1 µM) | 64 (≈ 57.1 µM) | 32 (≈ 28.5 µM) | 64 (≈ 57.1 µM) | 32 (≈ 28.5 µM) | 64 (≈ 57.1 µM)
CN[C@H](CC(C)C)C(=O)N[C@H]1C(=O)N[C@@H](CC(N)=O)C(=O)N[C@H]2C(=O)N[C@H]3C(=O)N[C@H](C(=O)N[C@H](C(=O)NCc4ccc(-c5ccc(Cl)cc5)cc4)c4cc(O)cc(O)c4-c4cc3ccc4O)[C@H](O)c3ccc(cc3)Oc3cc2cc(c3O)Oc2ccc(cc2Cl)[C@H]1O | 8 (≈ 6.11 µM) | 4 (≈ 3.06 µM) | 8 (≈ 6.11 µM) | 8 (≈ 6.11 µM) | 8 (≈ 6.11 µM) | 8 (≈ 6.11 µM) | 8 (≈ 6.11 µM) | 8 (≈ 6.11 µM)
CCCCCCCCCCNC(=O)[C@H]1NC(=O)[C@H]2NC(=O)[C@H](NC(=O)[C@@H]3NC(=O)[C@H](CC(N)=O)NC(=O)[C@H](NC(=O)[C@@H](CC(C)C)NC)[C@H](O)c4ccc(c(Cl)c4)Oc4cc3cc(c4O[C@@H]3O[C@H](CO)[C@@H](O)[C@H](O)[C@H]3O[C@H]3C[C@](C)(N)[C@@H](O)[C@H](C)O3)Oc3ccc(cc3)[C@H]2O[C@H]2C[C@](C)(N)[C@@H](O)[C@H](C)O2)c2ccc(O)c(c2)-c2c(O)cc(O)cc21 | 4 (≈ 2.36 µM) | 0.13 (≈ 0.0766 µM) | 0.13 (≈ 0.0766 µM) | 1 (≈ 0.589 µM) | 4 (≈ 2.36 µM) | 2 (≈ 1.18 µM) | 4 (≈ 2.36 µM) | 0.5 (≈ 0.295 µM)
NC(=O)C[C@@H]1NC(=O)[C@H](N)[C@H](O)c2ccc(c(Cl)c2)Oc2cc3cc(c2O)Oc2ccc(cc2)[C@@H](O)[C@@H]2NC(=O)[C@H](NC(=O)[C@@H]3NC1=O)c1ccc(O)c(c1)-c1c(O)cc(O)cc1[C@@H](C(=O)NCc1ccc(-c3ccc(Cl)cc3)cc1)NC2=O | 64 (≈ 54.1 µM) | 32 (≈ 27.1 µM) | 64 (≈ 54.1 µM) | 64 (≈ 54.1 µM) | 64 (≈ 54.1 µM) | 64 (≈ 54.1 µM) | 64 (≈ 54.1 µM) | 32 (≈ 27.1 µM)
CN[C@H](CC(C)C)C(=O)N[C@H]1C(=O)N[C@@H](CC(N)=O)C(=O)N[C@H]2C(=O)N[C@H]3C(=O)N[C@H](C(=O)N[C@H](C(=O)O)c4cc(O)cc(O)c4-c4cc3ccc4O)[C@H](O)c3ccc(cc3)Oc3cc2cc(c3O)Oc2ccc(cc2Cl)[C@H]1O [EREMOMYCIN AGLYCON] | > 128 | 32 (≈ 28.8 µM) | 16 (≈ 14.4 µM) | 16 (≈ 14.4 µM) | > 64 | > 128 | > 64 | 32 (≈ 28.8 µM)
CN[C@H](CC(C)C)C(=O)N[C@H]1C(=O)N[C@@H](CC(N)=O)C(=O)N[C@H]2C(=O)N[C@H]3C(=O)N[C@H](C(=O)N[C@H](C(=O)O)c4cc(O)cc(O)c4-c4cc3ccc4O)[C@H](O)c3ccc(c(Cl)c3)Oc3cc2cc(c3O[C@@H]2O[C@H](CO)[C@@H](O)[C@H](O)[C@H]2O[C@H]2C[C@](C)(N)[C@H](O)[C@H](C)O2)Oc2ccc(cc2Cl)[C@H]1O [VANCOMYCIN] | > 128 | – | – | 1 (≈ 0.69 µM) | 8 (≈ 5.52 µM) | > 128 | 16 (≈ 11 µM) | –

From ChEMBL document CHEMBL1136741, “Role of the glycopeptide framework in the antibacterial activity of hydrophobic derivatives of glycopeptide antibiotics” (2003)
